ChEMBL document CHEMBL4028913, “Discovery of Novel Potent VEGFR-2 Inhibitors Exerting Significant Antiproliferative Activity against Cancer Cell Lines” (J Med Chem, 2018)
Activity calls are given as the source filed them. No cut-off for these calls is given here.

Experiments:
[1] = molecular target: Ephrin type-A receptor 8 (Homo sapiens) (UniProt P29322); assay: Inhibition of human EPHA8 at 0.5 uM relative to control
Hs-578T = assay: Cytotoxicity against human Hs 578T cells after 48 hrs by SRB assay; format: functional
Outline: (§1)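 NCI-60 panel; cells grown in RPMI 1640 with 5% FBS and 2 mM L-glutamine, plated at 5000–40 000 cells/well by doubling time, preincubated 24 h (37 °C, 5% CO2). Drug added at five concentrations, 1-log steps from 10−4 to 10−8 M, for 48 h. Fixed with TCA, stained with 0.4% SRB, absorbance read at 515 nm. Percent growth computed against time-zero and untreated controls; GI50, TGI and LC50 derived.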

[2] = Potency index, ratio of sunitinib GI50 to test compound GI50 for human prostate cancer cells; format: functional, Prostate cancer cell
SK-OV-3 = assay: Cytotoxicity against human SKOV3 cells after 48 hrs by SRB assay; format: functional; conditions: SK-OV-3, 48 h; outline: as §1
NCI/ADR-RES [3] = assay: Potency index, ratio of sorafenib GI50 to test compound GI50 for human NCI-ADR-RES cells; format: functional
Outline: (§2)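 GI50 is the concentration giving 50% reduction in net protein increase relative to control. Potency index is the reference-drug GI50 divided by the test-compound GI50.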

[4] = molecular target: Fibroblast growth factor receptor 3 (Homo sapiens) (UniProt P22607); assay: Inhibition of human FGFR3 at 0.5 uM relative to control
[5] = molecular target: Mitogen-activated protein kinase kinase kinase kinase 5 (Homo sapiens) (UniProt Q9Y4K4); assay: Inhibition of human KHS at 0.5 uM relative to control
A498 = assay: Cytotoxicity against human A498 cells after 48 hrs by SRB assay; format: functional; conditions: A498, 48 h; outline: as §1
SNB-75 = assay: Cytotoxicity against human SNB75 cells after 48 hrs by SRB assay; format: functional; conditions: SNB-75, 48 h; outline: as §1
[6] = Potency index, ratio of test compound LC50 to sunitinib LC50 for human renal cancer cells; format: functional, Renal cancer cell
[7] = molecular target: Fibroblast growth factor receptor 2 (Homo sapiens) (UniProt P21802); assay: Inhibition of human FGFR2 at 0.5 uM relative to control
[8] = molecular target: Ephrin type-A receptor 7 (Homo sapiens) (UniProt Q15375); assay: Inhibition of human EPHA7 at 0.5 uM relative to control
[9] = Potency index, ratio of sunitinib GI50 to test compound GI50 for human CNS cancer cells; format: functional, CNS cancer cell; outline: as §2
[10] = molecular target: Proto-oncogene tyrosine-protein kinase Src (Homo sapiens) (UniProt P12931); conditions: at 0.5 µM
NCI-H226 = assay: Cytotoxicity against human NCI-H226 cells after 48 hrs by SRB assay; format: functional; conditions: NCI-H226, 48 h; outline: as §1
Melanoma cell = assay: Potency index, ratio of sorafenib GI50 to test compound GI50 for human melanoma cells; format: functional; outline: as §2
A-431 = assay: Growth inhibition of human A431 cells at 10 uM after 72 hrs by CellTiter-Glo assay relative to control; format: functional; conditions: A-431, 72 h, read-out: GI
Outline: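 A431 cells seeded at 2000–4000 cells/well and treated with 10 μM final compound, 0.1% DMSO, for 72 h at 37 °C, 5% CO2. Viability read by CellTiter-Glo. Inhibition ratio = 1 − Vsample/Vvehicle control; triplicate.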

NCI-H322M = assay: Cytotoxicity against human NCI-H322M cells after 48 hrs by SRB assay; format: functional; outline: as §1
HCT-116 = assay: Cytotoxicity against human HCT116 cells after 48 hrs by SRB assay; format: functional; conditions: HCT-116, 48 h; outline: as §1
UACC-257 = assay: Cytotoxicity against human UACC257 cells after 48 hrs by SRB assay; format: functional; conditions: UACC-257, 48 h
Outline: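 NCI-60 panel, five doses at 1-log steps from 10−4 to 10−8 M. Cells grown in RPMI 1640 with 5% FBS and 2 mM L-glutamine, seeded at 5000–40 000 cells/well and preincubated 24 h. Tz plates were TCA-fixed at drug addition. Drug exposure 48 h at 37 °C, then TCA fixation, 0.4% SRB stain and absorbance at 515 nm. GI50 taken from percent growth relative to Tz and control.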

[11] = molecular target: Receptor-type tyrosine-protein kinase FLT3 (Homo sapiens) (UniProt P36888); assay: Inhibition of human Flt3 at 0.5 uM relative to control
[12] = Potency index, ratio of sorafenib TGI to test compound TGI for human renal cancer cells; format: functional, Renal cancer cell
[13] = molecular target: Vascular endothelial growth factor receptor 2 (Homo sapiens, UniProt P35968); assay: Inhibition of VEGFR2 in human prostate cancer cells assessed as decrease in Akt activation at 10 uM relative to control
[14] = Potency index, ratio of sorafenib GI50 to test compound GI50 for human colon cancer cells; format: functional, Colon cancer cell; outline: as §2
MDA-MB-231 = assay: Cytotoxicity against human MDA-MB-231 cells after 48 hrs by SRB assay; format: functional; conditions: MDA-MB-231, 48 h; outline: as §1
Malme-3M = assay: Cytotoxicity against human MALME-3M cells after 48 hrs by SRB assay; format: functional; outline: as §1
NCI/ADR-RES [15] = assay: Potency index, ratio of sunitinib GI50 to test compound GI50 for human NCI-ADR-RES cells; format: functional; outline: as §2
K562 = assay: Cytotoxicity against human K562 cells after 48 hrs by SRB assay; format: functional; conditions: K562, 48 h; outline: as §1
[16] = molecular target: Ephrin type-A receptor 4 (Homo sapiens) (UniProt P54764); assay: Inhibition of human EPHA4 at 0.5 uM relative to control
SK-MEL-5 = assay: Cytotoxicity against human SK-MEL-5 cells after 48 hrs by SRB assay; format: functional; conditions: SK-MEL-5, 48 h; outline: as §1
[17] = molecular target: Fibroblast growth factor receptor 1 (Homo sapiens) (UniProt P11362); assay: Inhibition of human FGFR1 at 0.5 uM relative to control
KM12 = assay: Cytotoxicity against human KM12 cells after 48 hrs by SRB assay; format: functional; conditions: KM12, 48 h; outline: as §1
M14 = assay: Cytotoxicity against human M14 cells after 48 hrs by SRB assay; format: functional; conditions: M14, 48 h; outline: as §1
[18] = read-out: LC50 (the source's name)

Fibroblast growth factor receptor 2 (Homo sapiens), sequence (P21802 22-821 limits assumed): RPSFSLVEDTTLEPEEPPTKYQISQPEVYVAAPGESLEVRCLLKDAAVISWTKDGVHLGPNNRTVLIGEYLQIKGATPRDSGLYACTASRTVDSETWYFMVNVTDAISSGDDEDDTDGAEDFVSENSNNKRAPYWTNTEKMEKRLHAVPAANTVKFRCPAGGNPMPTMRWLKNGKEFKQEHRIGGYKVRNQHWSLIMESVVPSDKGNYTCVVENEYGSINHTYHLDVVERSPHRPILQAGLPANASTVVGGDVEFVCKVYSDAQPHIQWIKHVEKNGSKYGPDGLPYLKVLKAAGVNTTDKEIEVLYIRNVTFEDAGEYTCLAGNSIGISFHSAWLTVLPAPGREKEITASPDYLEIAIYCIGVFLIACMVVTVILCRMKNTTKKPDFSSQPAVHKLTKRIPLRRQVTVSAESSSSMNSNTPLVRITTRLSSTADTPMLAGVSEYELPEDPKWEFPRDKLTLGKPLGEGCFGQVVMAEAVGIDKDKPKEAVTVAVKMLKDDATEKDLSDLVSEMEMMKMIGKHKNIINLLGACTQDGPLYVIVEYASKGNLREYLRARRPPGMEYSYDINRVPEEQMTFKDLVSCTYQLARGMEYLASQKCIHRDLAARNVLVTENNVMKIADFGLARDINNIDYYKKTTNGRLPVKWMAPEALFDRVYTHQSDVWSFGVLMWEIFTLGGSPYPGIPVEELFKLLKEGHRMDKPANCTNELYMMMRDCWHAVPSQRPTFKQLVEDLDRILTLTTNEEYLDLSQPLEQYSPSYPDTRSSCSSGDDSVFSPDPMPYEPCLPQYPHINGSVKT
Vascular endothelial growth factor receptor 2, sequence (P35968 whole entry): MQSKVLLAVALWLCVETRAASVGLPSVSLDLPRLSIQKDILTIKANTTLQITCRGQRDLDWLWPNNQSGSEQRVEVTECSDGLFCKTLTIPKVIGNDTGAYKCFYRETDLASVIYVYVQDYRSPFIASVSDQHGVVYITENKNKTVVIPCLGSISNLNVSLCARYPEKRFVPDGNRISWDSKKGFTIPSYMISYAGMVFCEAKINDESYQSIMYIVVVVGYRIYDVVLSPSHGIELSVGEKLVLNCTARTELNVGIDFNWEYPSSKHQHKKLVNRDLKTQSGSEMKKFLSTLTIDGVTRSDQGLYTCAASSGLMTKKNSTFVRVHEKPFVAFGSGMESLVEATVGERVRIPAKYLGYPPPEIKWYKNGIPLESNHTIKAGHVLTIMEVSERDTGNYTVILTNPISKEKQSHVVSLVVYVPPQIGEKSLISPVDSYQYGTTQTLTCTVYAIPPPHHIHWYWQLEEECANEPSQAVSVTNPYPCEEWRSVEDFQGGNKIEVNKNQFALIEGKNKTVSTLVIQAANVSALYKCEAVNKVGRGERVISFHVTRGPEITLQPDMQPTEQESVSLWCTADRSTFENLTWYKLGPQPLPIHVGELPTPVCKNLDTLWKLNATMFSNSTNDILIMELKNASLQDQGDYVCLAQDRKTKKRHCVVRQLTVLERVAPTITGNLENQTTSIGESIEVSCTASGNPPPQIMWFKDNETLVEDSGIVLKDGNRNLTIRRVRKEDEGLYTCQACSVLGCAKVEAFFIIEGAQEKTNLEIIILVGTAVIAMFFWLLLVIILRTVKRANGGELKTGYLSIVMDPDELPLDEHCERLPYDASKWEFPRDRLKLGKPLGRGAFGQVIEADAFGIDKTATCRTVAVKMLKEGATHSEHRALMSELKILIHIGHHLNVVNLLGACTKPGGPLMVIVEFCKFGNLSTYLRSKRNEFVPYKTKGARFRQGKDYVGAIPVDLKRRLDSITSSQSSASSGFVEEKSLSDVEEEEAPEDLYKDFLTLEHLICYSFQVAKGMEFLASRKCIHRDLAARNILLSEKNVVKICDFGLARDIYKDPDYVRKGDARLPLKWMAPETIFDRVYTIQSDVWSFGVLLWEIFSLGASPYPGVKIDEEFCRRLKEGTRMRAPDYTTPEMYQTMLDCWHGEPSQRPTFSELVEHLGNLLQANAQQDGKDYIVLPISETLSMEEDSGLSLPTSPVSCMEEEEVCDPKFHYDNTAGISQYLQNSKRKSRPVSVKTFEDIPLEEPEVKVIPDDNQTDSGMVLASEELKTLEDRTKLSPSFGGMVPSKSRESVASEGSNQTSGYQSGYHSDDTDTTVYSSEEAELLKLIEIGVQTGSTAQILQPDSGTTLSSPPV
Ephrin type-A receptor 4 (Homo sapiens), sequence (P54764 whole entry): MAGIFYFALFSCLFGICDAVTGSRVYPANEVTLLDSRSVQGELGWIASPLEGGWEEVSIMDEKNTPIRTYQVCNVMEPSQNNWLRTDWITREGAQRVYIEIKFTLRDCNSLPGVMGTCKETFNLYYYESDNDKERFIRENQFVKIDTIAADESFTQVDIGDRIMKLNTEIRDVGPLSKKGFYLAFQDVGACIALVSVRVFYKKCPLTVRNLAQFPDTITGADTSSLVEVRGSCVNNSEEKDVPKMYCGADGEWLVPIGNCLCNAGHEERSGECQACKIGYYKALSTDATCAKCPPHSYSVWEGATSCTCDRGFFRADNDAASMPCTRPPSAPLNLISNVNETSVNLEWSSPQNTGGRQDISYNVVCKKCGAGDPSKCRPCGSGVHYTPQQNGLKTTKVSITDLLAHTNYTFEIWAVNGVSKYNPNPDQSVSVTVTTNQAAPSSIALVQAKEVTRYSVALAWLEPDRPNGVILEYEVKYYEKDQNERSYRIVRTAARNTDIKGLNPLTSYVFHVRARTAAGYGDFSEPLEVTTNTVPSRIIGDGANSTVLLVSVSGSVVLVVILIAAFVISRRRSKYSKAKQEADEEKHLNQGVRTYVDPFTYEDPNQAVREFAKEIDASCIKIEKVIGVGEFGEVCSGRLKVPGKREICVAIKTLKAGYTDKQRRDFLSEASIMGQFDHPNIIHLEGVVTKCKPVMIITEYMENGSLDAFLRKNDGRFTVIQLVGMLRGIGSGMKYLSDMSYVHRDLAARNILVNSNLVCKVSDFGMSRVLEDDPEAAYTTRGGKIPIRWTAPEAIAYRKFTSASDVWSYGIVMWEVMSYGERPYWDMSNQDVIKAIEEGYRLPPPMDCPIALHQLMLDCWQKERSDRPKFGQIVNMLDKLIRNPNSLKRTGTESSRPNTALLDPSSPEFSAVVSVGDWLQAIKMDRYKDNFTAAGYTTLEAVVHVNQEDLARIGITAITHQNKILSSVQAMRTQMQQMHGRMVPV
Receptor-type tyrosine-protein kinase FLT3 (Homo sapiens), sequence (P36888 whole entry): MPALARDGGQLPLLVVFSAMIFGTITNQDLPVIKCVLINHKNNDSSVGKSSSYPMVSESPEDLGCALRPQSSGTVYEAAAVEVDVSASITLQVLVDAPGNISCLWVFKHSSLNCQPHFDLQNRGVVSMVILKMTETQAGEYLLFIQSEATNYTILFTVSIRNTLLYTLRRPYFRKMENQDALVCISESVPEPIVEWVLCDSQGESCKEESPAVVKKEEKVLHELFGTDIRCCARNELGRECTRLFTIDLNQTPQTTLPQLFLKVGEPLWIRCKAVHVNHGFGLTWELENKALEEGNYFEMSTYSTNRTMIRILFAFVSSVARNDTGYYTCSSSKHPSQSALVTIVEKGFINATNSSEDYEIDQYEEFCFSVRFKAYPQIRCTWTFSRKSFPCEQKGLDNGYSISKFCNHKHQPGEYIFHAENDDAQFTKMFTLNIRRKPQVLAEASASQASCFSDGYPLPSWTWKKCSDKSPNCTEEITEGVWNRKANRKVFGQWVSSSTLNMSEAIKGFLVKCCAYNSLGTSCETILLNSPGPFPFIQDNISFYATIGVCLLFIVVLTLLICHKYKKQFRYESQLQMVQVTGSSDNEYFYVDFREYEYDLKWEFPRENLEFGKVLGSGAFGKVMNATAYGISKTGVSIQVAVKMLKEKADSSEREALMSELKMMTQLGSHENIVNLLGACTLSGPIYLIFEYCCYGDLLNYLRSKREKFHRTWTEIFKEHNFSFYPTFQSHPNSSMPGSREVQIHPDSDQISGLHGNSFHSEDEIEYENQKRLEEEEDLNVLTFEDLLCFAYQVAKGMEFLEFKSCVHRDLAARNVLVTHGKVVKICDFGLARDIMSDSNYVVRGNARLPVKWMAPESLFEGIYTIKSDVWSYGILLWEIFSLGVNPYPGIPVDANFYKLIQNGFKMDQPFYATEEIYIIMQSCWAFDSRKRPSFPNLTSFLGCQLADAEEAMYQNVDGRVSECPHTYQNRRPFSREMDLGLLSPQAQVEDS
Proto-oncogene tyrosine-protein kinase Src (Homo sapiens), sequence (P12931 2-536 limits assumed): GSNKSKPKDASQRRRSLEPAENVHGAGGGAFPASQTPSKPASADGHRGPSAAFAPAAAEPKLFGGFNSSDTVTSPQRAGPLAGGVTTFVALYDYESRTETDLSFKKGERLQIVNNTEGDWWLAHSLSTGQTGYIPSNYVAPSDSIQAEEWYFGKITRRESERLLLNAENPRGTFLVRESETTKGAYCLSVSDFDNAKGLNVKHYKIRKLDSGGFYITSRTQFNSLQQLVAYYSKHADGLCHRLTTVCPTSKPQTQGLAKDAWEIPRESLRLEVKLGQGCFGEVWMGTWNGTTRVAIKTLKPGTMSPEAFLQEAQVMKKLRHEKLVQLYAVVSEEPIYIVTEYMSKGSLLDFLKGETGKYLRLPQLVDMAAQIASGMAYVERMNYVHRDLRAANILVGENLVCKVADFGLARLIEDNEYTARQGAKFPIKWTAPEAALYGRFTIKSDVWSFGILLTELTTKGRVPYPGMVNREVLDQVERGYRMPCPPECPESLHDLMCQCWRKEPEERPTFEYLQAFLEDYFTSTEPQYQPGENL

COc1cc2ncnc(Oc3ccc(NC(=O)Nc4ccc(CN5CCOCC5)c(C(F)(F)F)c4)c4ccccc34)c2cc1OC
inhibition [1]: Active | GI50 (Hs-578T): 1120 nM | TGI (Hs-578T): 9330 nM | CC50 (Hs-578T; [18]): > 100000 nM | RatioGI50 [2]: 1.5 | GI50 (SK-OV-3): 230 nM | TGI (SK-OV-3): 950 nM | CC50 (SK-OV-3; [18]): 37200 nM | RatioGI50 (NCI/ADR-RES [3]): 3.3 | inhibition [4]: > 96% | inhibition [5]: Active | GI50 (A498): 50 nM | TGI (A498): 520 nM | CC50 (A498; [18]): 30900 nM | GI50 (SNB-75): 1050 nM | TGI (SNB-75): 13800 nM | CC50 (SNB-75; [18]): 38900 nM | RatioLC50 [6]: 1.3 | inhibition [7]: > 96% | inhibition [8]: Active | RatioGI50 [9]: 1.1 - 3.7 | inhibition [10]: Active | GI50 (NCI-H226): 70 nM | TGI (NCI-H226): 13800 nM | CC50 (NCI-H226; [18]): > 100000 nM | RatioGI50 (Melanoma cell): 1.6 - 2.9 | inhibition of growth at 10 µM (A-431): 57.7% | GI50 (NCI-H322M): 560 nM | TGI (NCI-H322M): 15100 nM | CC50 (NCI-H322M; [18]): 93300 nM | GI50 (HCT-116): 790 nM | TGI (HCT-116): 2570 nM | CC50 (HCT-116; [18]): 7080 nM | GI50 (UACC-257): 790 nM | TGI (UACC-257): 3980 nM | CC50 (UACC-257; [18]): 47900 nM | inhibition [11]: Active | Ratio [12]: 3.2 | inhibition [13]: < 20% | RatioGI50 [14]: 1.6 - 2.9 | GI50 (MDA-MB-231): 1150 nM | TGI (MDA-MB-231): 7940 nM | CC50 (MDA-MB-231; [18]): 42700 nM | GI50 (Malme-3M): 300 nM | TGI (Malme-3M): 1550 nM | CC50 (Malme-3M; [18]): 5750 nM | RatioGI50 (NCI/ADR-RES [15]): 6.9 | GI50 (K562): < 10 nM | TGI (K562): 1120 nM | CC50 (K562; [18]): 95500 nM | inhibition [16]: Active | GI50 (SK-MEL-5): 450 nM | TGI (SK-MEL-5): 2690 nM | CC50 (SK-MEL-5; [18]): 17000 nM | inhibition [17]: > 96% | GI50 (KM12): 200 nM | TGI (KM12): 2510 nM | CC50 (KM12; [18]): > 100000 nM | GI50 (M14): 950 nM | TGI (M14): 4570 nM | CC50 (M14; [18]): 26900 nM
